Experimental data: ChEMBL document CHEMBL1152833, “Synthesis of some novel N4-(naphtha[1,2-d]thiazol-2-yl)semicarbazides as potential anticonvulsants” (Eur J Med Chem, 2009)
The source made the active and inactive calls.

Assays:
[1] = tested on: Mus musculus; test: Neurotoxicity in Swiss albino mouse at 300 mg/kg, ip after 4 hrs by rotarod test; assay type: toxicity, organism-based; design: dose 300 mg/kg, route intraperitoneal; settings: in vivo
In short: (§1)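 Rotarod test in male Swiss albino mice (18–25 g) after i.p. dosing at 30, 100 and 300 mg/kg, read at 0.5 and 4 h. Mice falling within 30 s in a pre-check were excluded. Neurotoxicity was scored as the minimum dose at which half or more of the mice fell off the rod.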

[2] = tested on: Mus musculus; test: Anticonvulsant activity against maximal electroshock-induced seizures in Swiss albino mouse at 300 mg/kg, ip after 0.5 hrs by MES test; assay type: functional, organism-based; design: dose 300 mg/kg
In short: (§2)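 Male Swiss albino mice (18–25 g) received compound i.p. at 30, 100 and 300 mg/kg. MES seizures were induced after 0.5 and 4 h, with a drop of 0.9% saline placed in the eye before the electrodes went on. Protection meant abolition of the hind-limb tonic extensor component. The tabulated value is the minimum dose protecting half or more of the mice.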

[3] = tested on: Mus musculus; test: Anticonvulsant activity against maximal electroshock-induced seizures in Swiss albino mouse at 300 mg/kg, ip after 4 hrs by MES test; assay type: functional, organism-based; design: dose 300 mg/kg; in short: as §2
[4] = tested on: Mus musculus; test: Anticonvulsant activity against pentylenetetrazole-induced seizures in Swiss albino mouse at 300 mg/kg, ip after 4 hrs by scPTZ test; assay type: functional, organism-based; design: dose 300 mg/kg
In short: (§3)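 Male Swiss albino mice (18–25 g) were dosed i.p. at 30, 100 and 300 mg/kg, examined at 0.5 and 4 h. PTZ 85 mg/kg (CD97) was given and the animals were […]. Protection meant absence of any threshold convulsion, i.e. clonic spasm lasting at least 5 s. The value is the minimum dose active in half or more of the mice.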

[5] = tested on: Mus musculus; test: Toxicity to Swiss albino mouse assessed as mortality following tonic extension at 300 mg/kg, ip after 0.5 hrs; assay type: organism-based; design: dose 300 mg/kg, route intraperitoneal; settings: in vivo
[6] = tested on: Mus musculus; test: Neurotoxicity in Swiss albino mouse at 300 mg/kg, ip after 0.5 hrs by rotarod test; assay type: toxicity, organism-based; design: dose 300 mg/kg, route intraperitoneal; settings: in vivo
In short: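 Male Swiss albino mice (18-25 g) received the compound i.p. at 30, 100 or 300 mg/kg and were tested on the rotarod 0.5 and 4 h later. Mice were pre-checked, and any that fell off within 30 s were excluded. Neurotoxicity was scored as falling off the rod. The value is the minimum dose affecting half or more of the mice.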

[7] = tested on: Mus musculus; test: Anticonvulsant activity in ip dosed Swiss albino mouse assessed as minimum drug concentration required for inhibition of pentylenetetrazole-induced seizures in half or more of mouse after 0.5 hrs by scPTZ test; assay type: functional; in short: as §3
[8] = tested on: Mus musculus; test: Anticonvulsant activity in ip dosed Swiss albino mouse assessed as minimum drug concentration required for inhibition of pentylenetetrazole-induced seizures in half or more of mouse after 4 hrs by scPTZ test; assay type: functional; in short: as §3
[9] = tested on: Mus musculus; test: Neurotoxicity in ip dosed Swiss albino mouse assessed as minimum drug concentration required for falling off the rotarod by half or more of mouse after 0.5 hrs by rotarod test; assay type: toxicity, organism-based; settings: in vivo; in short: as §1
[10] = tested on: Mus musculus; test: Anticonvulsant activity in ip dosed Swiss albino mouse assessed as minimum drug concentration required for inhibition of maximal electroshock-induced seizure in half or more of mouse after 0.5 hrs by MES test; assay type: functional; in short: as §2
[11] = tested on: Mus musculus; test: Anticonvulsant activity in ip dosed Swiss albino mouse assessed as minimum drug concentration required for inhibition of maximal electroshock-induced seizure in half or more of mouse after 4 hrs by MES test; assay type: functional; in short: as §2
[12] = tested on: Mus musculus; test: Neurotoxicity in ip dosed Swiss albino mouse assessed as minimum drug concentration required for falling off the rotarod by half or more of mouse after 4 hrs by rotarod test; assay type: toxicity, organism-based; settings: in vivo; in short: as §1
[13] = tested on: Mus musculus; test: Toxicity to Swiss albino mouse assessed as mortality following tonic extension at 300 mg/kg, ip after 4 hrs; assay type: organism-based; design: dose 300 mg/kg, route intraperitoneal; settings: in vivo
[14] = tested on: Mus musculus; test: Anticonvulsant activity against pentylenetetrazole-induced seizures in Swiss albino mouse at 300 mg/kg, ip after 0.5 hrs by scPTZ test; assay type: functional, organism-based; design: dose 300 mg/kg; in short: as §3
[15] = tested on: Rattus norvegicus; test: Anticonvulsant activity against pentylenetetrazole-induced seizures in Wistar albino rat at 50 mg/kg, po after 0.25 hrs by scPTZ test; assay type: functional, organism-based; design: dose 50 mg/kg
In short: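 Male Wistar rats (100-125 g), compound given orally at 50 mg/kg, then challenged with scPTZ at 70 mg/kg. Absence of such a convulsion counted as protection. Groups of four rats were scored at 0.25, 0.5, 1 and 2 h as number protected out of four.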

[16] = tested on: Mus musculus; test: Antioxidant activity against PTZ-induced decrease in superoxide dismutase activity in Swiss albino mouse brain assessed as enzyme units per mg of protein causing 50% inhibition in NBT reduction rate at 100 mg/kg, ip administered 30 mins before PTZ challenge measured after 4 hrs; assay type: functional; settings: route intraperitoneal
In short: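 Same mouse dosing: 100 mg/kg i.p. 30 min before PTZ 85 mg/kg, brains taken at 4 h. Total SOD was measured in the ethanol phase of an ethanol/chloroform (5:3) extract, as inhibition of NBT reduction by xanthine–xanthine oxidase. One unit gives 50% inhibition; activity is expressed per mg protein (Lowry). n=6, mean ± SEM.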

[17] = tested on: Rattus norvegicus; test: Anticonvulsant activity against pentylenetetrazole-induced seizures in Wistar albino rat at 50 mg/kg, po after 2 hrs by scPTZ test; assay type: functional, organism-based; design: dose 50 mg/kg
In short: (§4)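 Male Wistar rats (100–125 g) were given compound orally at 50 mg/kg. They were challenged with scPTZ at 70 mg/kg at 0.25, 0.5, 1.0 and 2.0 h, and seizures were watched for. Protection meant absence of clonic spasm lasting at least 5 s. The score is the number of rats protected out of four.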

[18] = tested on: Mus musculus; test: Antioxidant activity against PTZ-induced lipid peroxidation in Swiss albino mouse brain assessed as malondialdehyde content per mg of protein at 100 mg/kg, ip preincubated for 30 mins before PTZ challenge measured after 4 hrs by TBARS assay; assay type: functional; settings: route intraperitoneal
In short: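 Mice were dosed 100 mg/kg i.p. 30 min before PTZ 85 mg/kg, and brains were homogenized after 4 h. For TBARS, homogenate supernatant was heated with SDS, acetic acid and 0.8% thiobarbituric acid at 95 °C for 1 h. The product was extracted into n-butanol/pyridine and read at 532 nm. Results are pmol MDA/mg protein, n=6, mean ± SEM.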

[19] = tested on: Rattus norvegicus; test: Anticonvulsant activity against pentylenetetrazole-induced seizures in Wistar albino rat at 50 mg/kg, po up to 2 hrs by scPTZ test; assay type: functional, organism-based; design: dose 50 mg/kg; in short: as §4
[20] = tested on: Rattus norvegicus; test: Neurotoxicity in Wistar albino rat at 50 mg/kg, po by rotarod test; assay type: toxicity, organism-based; design: dose 50 mg/kg, route oral; settings: in vivo

| Compound | Activity [1] | Activity [2] | Activity [3] | Activity [4] | Activity [7] | Activity [8] | Activity [9] | Activity [10] | Activity [11] | Activity [12] | other results |
| --- | --- | --- | --- | --- | --- | --- | --- | --- | --- | --- | --- |
| COc1ccc(/C=N/NC(=O)Nc2nc3c(ccc4ccccc43)s2)cc1 | Non-toxic | inactive | inactive | inactive | – | – | – | – | – | – | Activity [5]: Toxic; Activity [6]: Non-toxic |
| C/C(=N\NC(=O)Nc1nc2c(ccc3ccccc32)s1)c1ccccc1 | Non-toxic | inactive | inactive | – | 300 mg/kg | 300 mg/kg | 100 mg/kg | – | – | – | – |
| COc1cc(/C=N/NC(=O)Nc2nc3c(ccc4ccccc43)s2)ccc1O | – | – | – | – | 300 mg/kg | 300 mg/kg | 300 mg/kg | 300 mg/kg | 300 mg/kg | 100 mg/kg | – |
| O=C(N/N=C/c1ccccc1)Nc1nc2c(ccc3ccccc32)s1 | – | – | inactive | – | 300 mg/kg | 300 mg/kg | 100 mg/kg | 300 mg/kg | – | 300 mg/kg | – |
| O=C(N/N=C/c1ccc(Cl)cc1)Nc1nc2c(ccc3ccccc32)s1 | – | – | – | – | 300 mg/kg | – | 100 mg/kg | 100 mg/kg | 100 mg/kg | 300 mg/kg | Activity [13]: Toxic |
| O=C(N/N=C1\C(=O)Nc2ccccc21)Nc1nc2c(ccc3ccccc32)s1 | – | inactive | – | inactive | 300 mg/kg | – | 100 mg/kg | – | 300 mg/kg | 300 mg/kg | – |
| COc1cc(/C=N/NC(=O)Nc2nc3c(ccc4ccccc43)s2)cc(OC)c1OC | – | – | – | – | – | 300 mg/kg | 100 mg/kg | 300 mg/kg | 300 mg/kg | 100 mg/kg | Activity [14]: inactive |
| O=C(N/N=C/c1ccccc1[N+](=O)[O-])Nc1nc2c(ccc3ccccc32)s1 | – | inactive | inactive | – | 300 mg/kg | 300 mg/kg | – | – | – | 100 mg/kg | Activity [6]: Non-toxic |
| CCC1(C)CC(=O)NC1=O (stereo not drawn) [ETHOSUXIMIDE] | Non-toxic | inactive | inactive | inactive | 300 mg/kg | – | – | – | – | – | Activity [15]: inactive; Activity [6]: Non-toxic |
| O=C(N/N=C/c1ccccc1Cl)Nc1nc2c(ccc3ccccc32)s1 | Non-toxic | inactive | – | – | – | 300 mg/kg | 300 mg/kg | – | 300 mg/kg | – | Activity [14]: inactive |
| O=C(N/N=C/c1ccc(O)cc1)Nc1nc2c(ccc3ccccc32)s1 | Non-toxic | inactive | inactive | inactive | – | – | – | – | – | – | Activity [5]: Toxic; Activity [6]: Non-toxic |
| O=C(N/N=C/c1ccc([N+](=O)[O-])cc1)Nc1nc2c(ccc3ccccc32)s1 | – | – | – | – | 100 mg/kg | 300 mg/kg | 300 mg/kg | 300 mg/kg | 300 mg/kg | 300 mg/kg | Activity [16]: 58; Activity [17]: inactive; Activity [18]: 309 pmol |
| O=C(N/N=C/c1ccc(F)cc1)Nc1nc2c(ccc3ccccc32)s1 | – | – | – | – | 100 mg/kg | 100 mg/kg | 300 mg/kg | 300 mg/kg | 300 mg/kg | 300 mg/kg | Activity [16]: 57; Activity [19]: Active; Activity [20]: Non-toxic; Activity [18]: 278 pmol |
| COc1ccc(OC)c(/C=N/NC(=O)Nc2nc3c(ccc4ccccc43)s2)c1 | Non-toxic | – | inactive | – | – | – | 300 mg/kg | 300 mg/kg | – | – | Activity [14]: inactive; Activity [13]: Toxic |
| COc1cc(/C=N/NC(=O)Nc2nc3c(ccc4ccccc43)s2)cc(OC)c1 | Non-toxic | inactive | inactive | inactive | – | – | – | – | – | – | Activity [5]: Toxic; Activity [6]: Non-toxic |
| C1CCc2nnnn2CC1 [PENTYLENETETRAZOL] | – | – | – | – | – | – | – | – | – | – | Activity [16]: 42; Activity [18]: 418 pmol |
| CCC1(c2ccccc2)C(=O)NC(=O)NC1=O [PHENOBARBITAL] | – | – | – | – | 30 mg/kg | 30 mg/kg | 100 mg/kg | 100 mg/kg | 30 mg/kg | 300 mg/kg | – |
| CCCC(CCC)C(=O)O [VALPROIC ACID] | Non-toxic | inactive | inactive | inactive | 300 mg/kg | – | – | – | – | – | Activity [16]: 65; Activity [6]: Non-toxic; Activity [18]: 216 pmol |
| CN(C)c1ccc(/C=N/NC(=O)Nc2nc3c(ccc4ccccc43)s2)cc1 | – | inactive | inactive | – | 300 mg/kg | 300 mg/kg | 300 mg/kg | – | – | 300 mg/kg | – |
| O=C1NC(=O)C(c2ccccc2)(c2ccccc2)N1 [PHENYTOIN] | – | – | – | inactive | – | – | 100 mg/kg | 30 mg/kg | 30 mg/kg | 100 mg/kg | Activity [14]: inactive |
| NC(=O)N1c2ccccc2C=Cc2ccccc21 [CARBAMAZEPINE] | – | – | – | – | 100 mg/kg | 300 mg/kg | 100 mg/kg | 30 mg/kg | 100 mg/kg | 300 mg/kg | – |
| O=C(N/N=C/c1ccc(Br)cc1)Nc1nc2c(ccc3ccccc32)s1 | – | – | – | – | 100 mg/kg | 100 mg/kg | 100 mg/kg | 100 mg/kg | 100 mg/kg | 300 mg/kg | Activity [16]: 60; Activity [19]: Active; Activity [20]: Non-toxic; Activity [18]: 292 pmol |
| O=C(N/N=C/c1ccccc1O)Nc1nc2c(ccc3ccccc32)s1 | – | – | inactive | – | 300 mg/kg | 300 mg/kg | 100 mg/kg | 100 mg/kg | – | 100 mg/kg | – |
